Sampled rows, rich in hits. Any-hit rate of the full collection: about 2%.
XiGFP reactiv = activators of inactive X chromosome reactivation, primary screen, imaging, XiGFP fibroblasts, GFP high-content imaging, set 2; XiGFP mouse fibroblasts, % GFP-positive cells imaging, 3 d; cells co-treated with 5-aza-dC sensitizer; scaled so ellipticine positive control = 100%; activation, % at 7.58 µM; hit rate 0.055% among 360,000; AID 743238, 2013;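 active means mean normalized replicate activation at least 10% and every replicate at or above 10%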
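System: 68-5-11 XiGFP fibroblast line; Timing: 3 days compound exposure; Compound dosing: one concentration, pinned; Benchmarks: positive control ellipticine, 6 µM final; Buffer or medium: DMEM containing 5-aza-dC.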
SR-BI DiI-HDL act = activators of SR-BI mediated DiI-HDL uptake, primary screen, ldlA[mSR-BI] CHO cells, DiI fluorescence; 3 h; 100 = double the neutral-control signal; activation, % at 12.5 µM; hit rate 0.096% among 320,000;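 active means mean replicate activation of at least 60% and every replicate at or above 60%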
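Test system: SR-BI-overexpressing, LDLR-lacking CHO cells. Measured by: DiI fluorescence, bottom read. Medium: Ham's F12 with 0.5% BSA, HEPES 25 mM, pH 7.4. Timing: 3 h uptake period with compound, 37 °C.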
NSD2 inh = NSD2 histone methyltransferase inhibitors, primary screen, biochemical, AlphaScreen, single concentration, set 2; Histone-lysine N-methyltransferase NSD2 (Homo sapiens), O96028; NSD2 peptide methylation, 120 min; inhibition, % at 12.5 µM; hit rate 0.54% among 310,000; AID 743445, 2014; in the data active means inhibition above about 50%
HGIII-sPLA2 inh = human group III sPLA2 inhibitors, primary screen, biochemical, QFRET, BODIPY PC-A2 liposome substrate; Group 3 secretory phospholipase A2 (Homo sapiens), Q9NZ20; QFRET BODIPY PC-A2 liposome hydrolysis, fluorescence; inhibition, % at 12.2 µM; hit rate 0.56% among 370,000; AID 743126, 2013;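 active means inhibition above mean plus 3 SD of compounds lying within the high and low control bounds, cut at about 19% in these data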
Target sequence (Q9NZ20 whole entry, looked up): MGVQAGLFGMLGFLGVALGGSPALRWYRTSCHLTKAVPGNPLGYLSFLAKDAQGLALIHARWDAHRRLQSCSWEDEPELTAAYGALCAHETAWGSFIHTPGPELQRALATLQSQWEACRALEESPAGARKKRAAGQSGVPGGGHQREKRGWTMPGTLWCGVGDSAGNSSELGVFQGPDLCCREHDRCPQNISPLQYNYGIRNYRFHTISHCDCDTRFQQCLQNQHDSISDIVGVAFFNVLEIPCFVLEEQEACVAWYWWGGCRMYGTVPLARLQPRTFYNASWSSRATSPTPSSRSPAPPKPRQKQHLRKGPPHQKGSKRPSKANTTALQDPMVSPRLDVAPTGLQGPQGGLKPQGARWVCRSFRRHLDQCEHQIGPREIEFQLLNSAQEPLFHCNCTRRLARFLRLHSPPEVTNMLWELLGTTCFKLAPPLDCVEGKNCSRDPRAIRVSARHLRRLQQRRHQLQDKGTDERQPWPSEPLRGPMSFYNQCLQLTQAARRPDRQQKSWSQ
ARNT TACC3 PPI = disruptors of ARNT/TACC3 protein interaction, primary screen, biochemical, AlphaScreen, single concentration. inhibition, % at 9.99 µM. hit rate 0.66% among 390,000. AID 623870, 2012. AlphaScreen His-ARNT PAS-B/GST-TACC3 binding, luminescence; TACC3 fragment carries E629A point mutation;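 active means mean inhibition of replicates at least 50% and at least half of replicates each reaching 50%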
SR-BI HDL uptake = inhibitors of SR-BI mediated HDL lipid uptake, primary screen, ldlA[mSR-BI] cells, fluorescence, single point | Scavenger receptor class B member 1 (Mus musculus), Q61009 | ldlA[mSR-BI] CHO cells, DiI-HDL uptake fluorescence, 3 h | inhibition, % at 12.5 µM | hit rate 0.96% among 320,000;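 active means mean replicate inhibition of at least 70% and a set share of replicates each scoring 70 or more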
A number is an active result; . = inactive; / = no result shown; + = active, no number.

SMILES	XiGFP reactiv	SR-BI DiI-HDL act	NSD2 inh	HGIII-sPLA2 inh	ARNT TACC3 PPI	SR-BI HDL uptake
CN(C)c1ccc(NC(=O)CN2C(=O)CN=C(c3ccccc3)c3cc(Cl)ccc32)cc1	.	.	/	.	.	.
CCn1c(P(C)(=O)O)nc2ccccc21	.	.	.	.	.	.
COc1cc(/C=C/[N+](=O)[O-])ccc1O	.	80.8	/	.	/	.
CN1CCc2nc3ccc(F)cc3c(C(N)=O)c2C1	/	.	.	.	.	.
O=c1[nH]c(=O)n(Cc2ccco2)c(O)c1/C=N/N1CCCCC1	.	.	.	.	+	.
COc1ccccc1-n1c(O)c(/C=N/NC(=S)Nc2ccccc2)c(=O)[nH]c1=S	.	.	.	.	.	.
Cc1ccc(-n2c(O)c(/C=N/NC(=O)c3ccncc3)c(=O)[nH]c2=O)cc1C	.	.	.	.	62	.
COc1cc2c(cc1O)C[C@H]1NCCc3cc4c(c-2c31)OCO4	.	.	/	.	52.0	.
Cc1cc(N(CCCl)CCCl)ccc1C=NNC(=O)c1cccnc1	.	.	.	.	.	89
CCCCn1c(O)c(C(C)=NCc2cc(OC)cc(OC)c2)c(=O)[nH]c1=O	/	.	.	.	26	.
O=c1[nH]c2ccccc2n1C1CCN(Cc2ccc(-c3nc4ccc(F)cc4nc3-c3ccccc3)cc2)CC1	.	/	/	.	/	/
CCN1[C@@H]2c3ccc(-c4ccc(OC)cc4)c(=O)n3C[C@H]1[C@H](CO)[C@H]2C(=O)OC	.	/	/	/	.	/
CC(=NNC(=S)N1CC2CCC(CC2)C1)c1nccs1	.	.	.	.	72	.
CN(C)[C@@H]1C(=O)C(C(N)=O)=C(O)[C@@]2(O)C(=O)C3=C(O)c4c(O)cccc4[C@@](C)(O)C3C[C@@H]12 (stereo partly specified)	.	.	/	.	.	.
Cn1c(O)c(C(=Nc2ccc(F)cc2)c2ccccc2Cl)c(=O)n(C)c1=O	.	.	.	.	.	.
COc1ccc2nc(-c3ccc(CN4CCC(n5c(=O)[nH]c6ccccc65)CC4)cc3)c(-c3ccccc3)nc2c1	.	/	/	.	/	/
CC(=O)N1c2ccccc2C(c2ccccc2)=NCC1C(=O)NCc1ccccc1 (stereo unspecified)	/	/	/	.	/	/
C[CH2][Hg][S]c1ccccc1C(=O)O	.	.	/	.	.	106.3
CCCCCn1c(=O)c(C(=O)Nc2ccccc2Cl)c(O)c2ccccc21	.	.	/	.	.	92.8
CCCCCCC(=O)N/N=C/c1c(O)n(C(C)CC)c(=S)[nH]c1=O (stereo unspecified)	.	.	.	.	49.9	.
COc1c2c(cc3c1OCO3)CCN(C)C2	.	.	/	.	.	.
O=C(NCc1ccccn1)c1ccccc1Cl	/	.	.	.	.	.
CC(C)C/C(=N/O)c1cn(C)c2ccccc12	.	.	.	.	.	.
C=CCn1c(O)c(/C=N/NC(=O)CCCC)c(=O)[nH]c1=S	.	.	.	.	69.1	.
O=C(COc1ccccc1)N1CCN(CC2CC=CCC2)CC1 (stereo unspecified)	.	/	.	.	.	/
CCC(C#N)(CC)P(=S)(c1ccccc1)c1ccccc1	.	63.2	.	.	.	.
COc1ccc(Cn2c(O)c(/C=N/NC(=O)c3ccccc3)c(=O)[nH]c2=O)cc1	.	.	.	.	.	81
CCN(CC)CCNC(=O)c1c(O)c2ccccc2n(Cc2ccccc2)c1=O	/	.	.	.	.	.
O=C(Cc1ccccn1)N1CCCCN2[C@@H](CO)[C@H](c3ccc(-c4ccc(F)cc4)cc3)[C@@H]2C1	.	/	/	/	.	/
CN(N)N=Nc1nc2c([nH]1)c(=O)n(C)c(=O)n2C	.	.	.	.	.	.
